Measured values published in ChEMBL document CHEMBL4477178, “Biflorin, Isolated from the Flower Buds of Syzygium aromaticum L., Suppresses LPS-Induced Inflammatory Mediators via STAT1 Inactivation in Macrophages and Protects Mice from Endotoxin Shock” (J Nat Prod, 2016).
Active and inactive are the calls of the source. The calls are words filed in the database; no cut-off is given here.

Tests used:
RAW264.7 [1] = experiment: Antiinflammatory activity in mouse RAW264.7 cell lysate assessed as inhibition of LPS-induced iNOS expression preincubated for 1 hr followed by LPS challenge for 24 hrs by Western blot analysis; assay type: functional, cell-based
Summary of the method: (§1)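 RAW 264.7 (DMEM, 10% FBS, 37 °C, 5% CO2) pretreated 1 h at 15, 30 or 60 μM, then LPS 10 ng/mL for 24 h. Lysates run on 10–12% SDS-PAGE, blotted to PVDF, probed with iNOS or COX-2 antibody (1:1000, overnight 4 °C), HRP secondary, ECL; densitometry vs β-actin. Mean ± SD of three independent experiments.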

RAW264.7 [2] = experiment: Cytotoxicity against mouse RAW264.7 cells assessed as cell viability at 60 uM after 24 hrs by MTT assay in absence of LPS; assay type: cell-based; conditions: raw264.7, 24 h
Summary of the method: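 RAW 264.7 seeded at 1 × 10^5 cells/mL, grown overnight, exposed 24 h with or without LPS; MTT (5 mg/mL stock in PBS) added 4 h at 37 °C, formazan dissolved in DMSO, absorbance at 540 nm.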

RAW264.7 [3] = experiment: Antiinflammatory activity in mouse RAW264.7 cells assessed as inhibition of LPS-induced IL-6 mRNA expression at 60 uM after 2 to 12 hrs by qRT-PCR method; assay type: functional, cell-based
Summary of the method: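 RAW 264.7 stimulated with LPS 10 ng/mL with or without 60 μM for 2, 4, 6 and 12 h. Total RNA (1 μg) reverse-transcribed with MuLV RT and random primer; SYBR green real-time qPCR with gene-specific primers, triplicate Ct normalized to β-actin. Mean ± SD, three independent experiments.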

RAW264.7 [4] = experiment: Antiinflammatory activity in mouse RAW264.7 cells assessed as downregulation of LPS-induced TNF-alpha expression at 60 uM preincubated for 1 hr followed by LPS challenge for 6 to 12 hrs by luciferase reporter gene assay; assay type: functional, cell-based
Summary of the method: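 RAW 264.7 transiently cotransfected with promoter-luciferase construct (pGL3-iNOS, pGL3-COX-2 or pTNF-α-luc) plus phRL-TK internal control; 6 h after transfection pretreated 1 h with 60 μM, then LPS 10 ng/mL for 6 or 12 h. Cells washed in cold PBS, lysed, luciferase read. Mean ± SD, three independent experiments.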

Mus musculus [5] = experiment: In vivo inhibition of LPS-induced STAT1 phosphorylation at S727 in C57BL/6 mouse liver at 10 mg/kg, ip pretreated for 1 hr followed by LPS challenge for 6 hrs by Western blot analysis; assay type: functional, organism-based
Summary of the method: (§2)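 Male C57BL/6 mice given 10 mg/kg i.p. or vehicle 1 h before LPS (Salmonella enterica, 25 mg/kg i.p.); liver collected 6 h after LPS, frozen at −80 °C. Liver mRNA by SYBR qRT-PCR normalized to β-actin; protein by Western blot for p-STAT1 (Y701, S727). Eight mice per group; mean ± SD.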

Peritoneal macrophage [6] = experiment: Antiinflammatory activity in C57BL/6 mouse peritoneal macrophages assessed as inhibition of LPS-induced TNF-alpha production at 60 uM preincubated for 1 hr followed by LPS challenge for 48 hrs by ELISA method; assay type: functional; conditions: C57BL/6, Peritoneal macrophage
RAW264.7 [7] = experiment: Antiinflammatory activity in mouse RAW264.7 cell lysate assessed as inhibition of LPS-induced COX-2 expression preincubated for 1 hr followed by LPS challenge for 24 hrs by Western blot analysis; assay type: functional, cell-based; summary of the method: as §1
RAW264.7 [8] = experiment: Antiinflammatory activity in mouse RAW264.7 cells assessed as inhibition of LPS-induced TNF-alpha production at 60 uM preincubated for 1 hr followed by LPS challenge for 24 hrs by ELISA method; assay type: functional
Summary of the method: (§3)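 RAW 264.7 cells in DMEM with 10% FBS, plated at 2 × 10^5 cells/mL and incubated overnight. Pretreated with compound (15, 30 or 60 μM) for 1 h, then LPS 10 ng/mL for 24 h. PGE2 measured by competitive colorimetric ELISA, TNF-α and IL-6 by ELISA, in diluted medium. NS-398 3 μM as positive control for PGE2. Mean ± SD, three independent experiments; IC50 given for PGE2.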

Peritoneal macrophage [9] = experiment: Antiinflammatory activity in C57BL/6 mouse peritoneal macrophages assessed as inhibition of LPS-induced PGE2 production at 60 uM preincubated for 1 hr followed by LPS challenge for 48 hrs by ELISA method; assay type: functional; conditions: C57BL/6, Peritoneal macrophage
Mus musculus [10] = experiment: In vivo inhibition of LPS-induced STAT1 phosphorylation at Y701 in C57BL/6 mouse liver at 10 mg/kg, ip pretreated for 1 hr followed by LPS challenge for 6 hrs by Western blot analysis; assay type: functional, organism-based; summary of the method: as §2
Rattus norvegicus = experiment: Antiinflammatory activity in Sprague-Dawley rat assessed as reduction in carrageenan induced paw edema at 15 mg/kg, ip administered 1 hr before carrageenan challenge measured at 3 hrs post challenge relative to control; assay type: functional
Summary of the method: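 SD rats given compound i.p. (5, 10 or 15 mg/kg) 1 h before subplantar injection of 1% carrageenan in saline (0.1 mL) into the right hind paw. Paw volume measured by plethysmometer at 1, 3 and 5 h. Edema compared with the carrageenan-only group; seven rats per group.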

RAW264.7 [11] = experiment: Antiinflammatory activity in mouse RAW264.7 cells assessed as inhibition of LPS-induced IL-6 production at 60 uM preincubated for 1 hr followed by LPS challenge for 24 hrs by ELISA method; assay type: functional; summary of the method: as §3

SMILES: Cc1cc(=O)c2c(O)c([C@@H]3O[C@H](CO)[C@@H](O)[C@H](O)[C@H]3O)c(O)cc2o1 [BIFLORIN]
- inhibition (RAW264.7 [1]): Dose-dependent effect
- Activity (RAW264.7 [2]): Non-Toxic
- inhibition (RAW264.7 [3]): Active
- Activity (RAW264.7 [4]): Active
- inhibition (Mus musculus [5]): Active
- inhibition at 60 µM (Peritoneal macrophage [6]): 77.5%
- inhibition (RAW264.7 [7]): Dose-dependent effect
- inhibition at 60 µM (RAW264.7 [8]): 75%
- inhibition at 60 µM (Peritoneal macrophage [9]): 42.2%
- inhibition (Mus musculus [10]): Active
- inhibition in vivo at 15 mg/kg (Rattus norvegicus): 60%
- inhibition at 60 µM (RAW264.7 [11]): 51.3%
